The results in this text go back to ChEMBL document CHEMBL3526146, “In vitro and in vivo metabolism and pharmacokinetics of BMS-562086, a potent and orally bioavailable corticotropin-releasing factor-1 receptor antagonist” (Drug Metab Dispos, 2012).

For data set [1], the system named is Hepatocyte. Put plainly: Detection of compound level in mouse hepatocytes treated with 25 uM of BMS-562086 after 3 hrs by HPLC analysis. In kind it is ADME, cell-based. The method in brief:
(§1)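 Mouse, rat, dog, monkey and human hepatocytes (trypan blue viability checked) at 1.0×10^6 cells/ml in Krebs-Henseleit buffer were incubated with 25 µM compound, in duplicate. Conditions were 37°C, 95/5 O2/CO2, orbital shaking, 3 h. 7-Ethoxycoumarin and 7-hydroxycoumarin (100 µM) served as positive controls, with a cell-free negative control. Reactions were quenched with ice-cold acetonitrile, then sonicated and centrifuged; supernatants were analysed by LC/MS/MS.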

In data set [2] the test system is Hepatocyte. Put plainly: Detection of compound level in rat hepatocytes treated with 25 uM of BMS-562086 after 3 hrs by HPLC analysis. The format is ADME, cell-based. A digest of the protocol:
as §1

The nature of data set [3]: Detection of compound level in beagle dog hepatocytes treated with 25 uM of BMS-562086 after 3 hrs by HPLC analysis. The format is ADME, cell-based, Canis lupus familiaris, Hepatocyte. The method in brief: as §1
A short description of data set [4]: Detection of compound level in cynomolgus monkey cryopreserved hepatocytes treated with 25 uM of BMS-562086 after 3 hrs by HPLC analysis. In kind it is ADME, cell-based, Macaca fascicularis, Hepatocyte. The method in brief:
as §1

The subject of data set [5] is Hepatocyte. Put plainly: Detection of compound level in human cryopreserved hepatocytes treated with 25 uM of BMS-562086 after 3 hrs by HPLC analysis. The format is ADME, cell-based. A digest of the protocol:
as §1

Data set [6] is described as follows: Apparent permeability from apical to basolateral side in human Caco2 cells. In kind it is ADME, cell-based. The settings on record: Caco-2. The method in brief: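 Caco-2 cells (passage 50-60) were seeded at 60,000 cells/cm2 on polycarbonate Transwells and cultured 21-25 days. Transport buffer was HBSS with 2% DMA, pH 7.4. Compound was applied apically at 25 µM at 37°C. Only monolayers with TEER 400-500 Ω cm2 at start and end were used, with mannitol as an integrity probe. Papp = (dQ/dt)/(A×C0).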
(Passage across Caco-2 layers is used to estimate intestinal permeability.)

As for `CCOc1ccc2ccc(=O)oc2c1`, the Drug metabolism result in data set [1], in data set [2], in data set [3], in data set [4] and in data set [5] was “metabolite_detected” in each case.

In the case of `OC[C@@H](O)[C@@H](O)[C@H](O)[C@H](O)CO` [MANNITOL], the apparent permeability from apical to basolateral (Papp A→B) (usually how fast a substance crosses the layer from the apical side) in data set [6] stood at 0.21 ×10⁻⁶ cm/s.

On to `O=c1ccc2ccc(O)cc2o1` [UMBELLIFERONE], for which the Drug metabolism result in data set [1], in data set [2], in data set [3], in data set [4] and in data set [5] was “metabolite_detected” throughout.
